Values after ≈ are worked out from the molar mass of the structure shown.
Columns and labels:
Format in all cases: functional
Streptococcus pneumoniae [1] = assay: Antibacterial activity against Streptococcus pneumoniae harboring erm(B) gene after overnight incubation by agar dilution method
Summary of the method: (§1)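 Clinical isolates collected 1998–2008, with macrolide-resistance genes confirmed by PCR. MICs by agar dilution on Mueller-Hinton agar with 5% sheep blood. Inoculum 10^4 CFU/spot, incubated overnight at 35°C in ambient air. S. pneumoniae ATCC 49619 was the quality-control strain in every run.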

Streptococcus pneumoniae [2] = assay: Antibacterial activity against Streptococcus pneumoniae harboring mutation in 23S rRNA after overnight incubation by agar dilution method; summary of the method: as §1
Streptococcus pyogenes [3] = assay: Antibacterial activity against macrolide-resistant Streptococcus pyogenes harboring mef(A) gene after overnight incubation by agar dilution method
Summary of the method: (§2)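 Agar dilution MICs on Mueller-Hinton agar with 5% sheep blood. Inoculum 10^4 CFU/spot, incubated overnight at 35°C in ambient air. Clinical S. pneumoniae or group A streptococcal isolates; resistance genotypes (erm(B), erm(A), mef(A)/mef(E)) were assigned by PCR. S. pneumoniae ATCC 49619 served as QC strain in each run. Range, MIC50 and MIC90 reported per phenotype group.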

Streptococcus pneumoniae [4] = assay: Antibacterial activity against Streptococcus pneumoniae harboring mutation in L4 ribosomal protein after overnight incubation by agar dilution method; summary of the method: as §1
Streptococcus pyogenes [5] = assay: Antibacterial activity against Streptococcus pyogenes harboring erm(B) gene after overnight incubation by agar dilution method; summary of the method: as §1
Streptococcus pneumoniae [6] = assay: Antibacterial activity against macrolide-resistant Streptococcus pneumoniae harboring erm(B) and mef(A) gene after overnight incubation by agar dilution method; summary of the method: as §2
Streptococcus pneumoniae [7] = assay: Antibacterial activity against Streptococcus pneumoniae harboring mef(A) gene after overnight incubation by agar dilution method; summary of the method: as §1
Streptococcus pneumoniae [8] = assay: Antibacterial activity against quinolone-susceptible Streptococcus pneumoniae after overnight incubation by agar dilution method
Summary of the method: (§3)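 Agar dilution on Mueller-Hinton agar supplemented with 5% sheep blood. Inoculum 10^4 CFU/spot, incubated overnight at 35°C in ambient air. Test strains were clinical pneumococcal isolates. S. pneumoniae ATCC 49619 was included as the quality control strain in each run. MIC range, MIC50 and MIC90 were reported for each susceptibility category.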

Streptococcus pneumoniae [9] = assay: Antibacterial activity against penicillin-resistant Streptococcus pneumoniae after overnight incubation by agar dilution method; summary of the method: as §3
Streptococcus pneumoniae [10] = assay: Antibacterial activity against macrolide-susceptible Streptococcus pneumoniae after overnight incubation by agar dilution method; summary of the method: as §2
Streptococcus pneumoniae [11] = assay: Antibacterial activity against Streptococcus pneumoniae harboring erm(B) and mef(A) gene after overnight incubation by agar dilution method; summary of the method: as §1
Streptococcus pneumoniae [12] = assay: Antibacterial activity against penicillin-intermediate Streptococcus pneumoniae after overnight incubation by agar dilution method
Summary of the method: (§4)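 Agar dilution on Mueller-Hinton agar supplemented with 5% sheep blood, inoculum 10^4 CFU/spot, read after overnight incubation at 35°C in ambient air. Clinical isolates with defined genotypes; S. pneumoniae ATCC 49619 quality control strain included in each run. MIC50/MIC90 are MICs inhibiting 50% and 90% of isolates.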

Streptococcus pyogenes [13] = assay: Antibacterial activity against macrolide-resistant Streptococcus pyogenes harboring erm(A) gene after overnight incubation by agar dilution method; summary of the method: as §2
Streptococcus pyogenes [14] = assay: Antibacterial activity against macrolide-susceptible Streptococcus pyogenes after overnight incubation by agar dilution method; summary of the method: as §4
Streptococcus pyogenes [15] = assay: Antibacterial activity against Streptococcus pyogenes harboring mutation in L4 ribosomal protein after overnight incubation by agar dilution method; summary of the method: as §1
Streptococcus pneumoniae [16] = assay: Antibacterial activity against quinolone-resistant Streptococcus pneumoniae after overnight incubation by agar dilution method; summary of the method: as §3
Streptococcus pyogenes [17] = assay: Antibacterial activity against Streptococcus pyogenes harboring mef(A) gene after overnight incubation by agar dilution method; summary of the method: as §1
Streptococcus pneumoniae [18] = assay: Antibacterial activity against penicillin-susceptible Streptococcus pneumoniae after overnight incubation by agar dilution method; summary of the method: as §3
Streptococcus pneumoniae [19] = assay: Antibacterial activity against macrolide-resistant Streptococcus pneumoniae harboring erm(B) gene after overnight incubation by agar dilution method; summary of the method: as §2
Streptococcus pneumoniae [20] = assay: Antibacterial activity against macrolide-resistant Streptococcus pneumoniae harboring mutation in L4 ribosomal protein after overnight incubation by agar dilution method; summary of the method: as §2
Streptococcus pneumoniae [21] = assay: Antibacterial activity against macrolide-resistant Streptococcus pneumoniae harboring mef(A) gene after overnight incubation by agar dilution method; summary of the method: as §2
Streptococcus pneumoniae [22] = assay: Antibacterial activity against Streptococcus pneumoniae harboring erm(A) gene after overnight incubation by agar dilution method; summary of the method: as §1
Streptococcus pyogenes [23] = assay: Antibacterial activity against Streptococcus pyogenes harboring erm(A) gene after overnight incubation by agar dilution method; summary of the method: as §1
Streptococcus pyogenes [24] = assay: Antibacterial activity against macrolide-resistant Streptococcus pyogenes harboring erm(B) gene after overnight incubation by agar dilution method; summary of the method: as §2

CC1(C)S[C@@H]2[C@H](NC(=O)Cc3ccccc3)C(=O)N2[C@H]1C(=O)O [PENICILLIN G]
MIC50 (Streptococcus pneumoniae [1]): 1 µg/mL (≈ 2.99 µM)
MIC90 (Streptococcus pneumoniae [1]): 4 µg/mL (≈ 12 µM)
MIC (Streptococcus pneumoniae [2]): 0.015 µg/mL (≈ 0.0449 µM)
MIC50 (Streptococcus pyogenes [3]): 0.015 µg/mL (≈ 0.0449 µM)
MIC90 (Streptococcus pyogenes [3]): 0.03 µg/mL (≈ 0.0897 µM)
MIC50 (Streptococcus pneumoniae [4]): 4 µg/mL (≈ 12 µM)
MIC90 (Streptococcus pneumoniae [4]): 16 µg/mL (≈ 47.8 µM)
MIC50 (Streptococcus pyogenes [5]): 0.015 µg/mL (≈ 0.0449 µM)
MIC90 (Streptococcus pyogenes [5]): 0.015 µg/mL (≈ 0.0449 µM)
MIC50 (Streptococcus pneumoniae [6]): 2 µg/mL (≈ 5.98 µM)
MIC90 (Streptococcus pneumoniae [6]): 4 µg/mL (≈ 12 µM)
MIC50 (Streptococcus pneumoniae [7]): 0.125 µg/mL (≈ 0.374 µM)
MIC90 (Streptococcus pneumoniae [7]): 4 µg/mL (≈ 12 µM)
MIC50 (Streptococcus pneumoniae [8]): 1 µg/mL (≈ 2.99 µM)
MIC90 (Streptococcus pneumoniae [8]): 4 µg/mL (≈ 12 µM)
MIC50 (Streptococcus pneumoniae [9]): 4 µg/mL (≈ 12 µM)
MIC90 (Streptococcus pneumoniae [9]): 8 µg/mL (≈ 23.9 µM)
MIC50 (Streptococcus pneumoniae [10]): 1 µg/mL (≈ 2.99 µM)
MIC90 (Streptococcus pneumoniae [10]): 2 µg/mL (≈ 5.98 µM)
MIC50 (Streptococcus pneumoniae [11]): 2 µg/mL (≈ 5.98 µM)
MIC90 (Streptococcus pneumoniae [11]): 4 µg/mL (≈ 12 µM)
MIC50 (Streptococcus pneumoniae [12]): 0.5 µg/mL (≈ 1.5 µM)
MIC90 (Streptococcus pneumoniae [12]): 1 µg/mL (≈ 2.99 µM)
MIC50 (Streptococcus pyogenes [13]): 0.015 µg/mL (≈ 0.0449 µM)
MIC90 (Streptococcus pyogenes [13]): 0.015 µg/mL (≈ 0.0449 µM)
MIC50 (Streptococcus pyogenes [14]): 0.015 µg/mL (≈ 0.0449 µM)
MIC90 (Streptococcus pyogenes [14]): 0.015 µg/mL (≈ 0.0449 µM)
MIC (Streptococcus pyogenes [15]): 0.015 µg/mL (≈ 0.0449 µM)
MIC50 (Streptococcus pneumoniae [16]): 0.25 µg/mL (≈ 0.748 µM)
MIC90 (Streptococcus pneumoniae [16]): 4 µg/mL (≈ 12 µM)
MIC50 (Streptococcus pyogenes [17]): 0.015 µg/mL (≈ 0.0449 µM)
MIC90 (Streptococcus pyogenes [17]): 0.03 µg/mL (≈ 0.0897 µM)
MIC50 (Streptococcus pneumoniae [18]): 0.03 µg/mL (≈ 0.0897 µM)
MIC90 (Streptococcus pneumoniae [18]): 0.06 µg/mL (≈ 0.179 µM)
MIC50 (Streptococcus pneumoniae [19]): 1 µg/mL (≈ 2.99 µM)
MIC90 (Streptococcus pneumoniae [19]): 4 µg/mL (≈ 12 µM)
MIC50 (Streptococcus pneumoniae [20]): 4 µg/mL (≈ 12 µM)
MIC90 (Streptococcus pneumoniae [20]): 16 µg/mL (≈ 47.8 µM)
MIC50 (Streptococcus pneumoniae [21]): 0.125 µg/mL (≈ 0.374 µM)
MIC90 (Streptococcus pneumoniae [21]): 4 µg/mL (≈ 12 µM)
MIC (Streptococcus pneumoniae [22]): 0.03 µg/mL (≈ 0.0897 µM)
MIC50 (Streptococcus pyogenes [23]): 0.015 µg/mL (≈ 0.0449 µM)
MIC90 (Streptococcus pyogenes [23]): 0.015 µg/mL (≈ 0.0449 µM)
MIC50 (Streptococcus pyogenes [24]): 0.015 µg/mL (≈ 0.0449 µM)
MIC90 (Streptococcus pyogenes [24]): 0.015 µg/mL (≈ 0.0449 µM)

C[C@H]1COc2c(N3CCN(C)CC3)c(F)cc3c(=O)c(C(=O)O)cn1c23.C[C@H]1COc2c(N3CCN(C)CC3)c(F)cc3c(=O)c(C(=O)O)cn1c23.O [LEVOFLOXACIN]
MIC50 (Streptococcus pneumoniae [1]): 1 µg/mL
MIC90 (Streptococcus pneumoniae [1]): 2 µg/mL
MIC (Streptococcus pneumoniae [2]): 0.06 µg/mL
MIC50 (Streptococcus pyogenes [3]): 0.5 µg/mL
MIC90 (Streptococcus pyogenes [3]): 1 µg/mL
MIC50 (Streptococcus pneumoniae [4]): 1 µg/mL
MIC90 (Streptococcus pneumoniae [4]): 2 µg/mL
MIC50 (Streptococcus pyogenes [5]): 0.5 µg/mL
MIC90 (Streptococcus pyogenes [5]): 1 µg/mL
MIC50 (Streptococcus pneumoniae [6]): 1 µg/mL
MIC90 (Streptococcus pneumoniae [6]): 16 µg/mL
MIC50 (Streptococcus pneumoniae [7]): 1 µg/mL
MIC90 (Streptococcus pneumoniae [7]): 2 µg/mL
MIC50 (Streptococcus pneumoniae [8]): 1 µg/mL
MIC90 (Streptococcus pneumoniae [8]): 2 µg/mL
MIC50 (Streptococcus pneumoniae [9]): 1 µg/mL
MIC90 (Streptococcus pneumoniae [9]): 2 µg/mL
MIC50 (Streptococcus pneumoniae [10]): 1 µg/mL
MIC90 (Streptococcus pneumoniae [10]): 16 µg/mL
MIC50 (Streptococcus pneumoniae [11]): 1 µg/mL
MIC90 (Streptococcus pneumoniae [11]): 16 µg/mL
MIC50 (Streptococcus pneumoniae [12]): 1 µg/mL
MIC90 (Streptococcus pneumoniae [12]): 2 µg/mL
MIC50 (Streptococcus pyogenes [13]): 0.5 µg/mL
MIC90 (Streptococcus pyogenes [13]): 1 µg/mL
MIC50 (Streptococcus pyogenes [14]): 0.5 µg/mL
MIC90 (Streptococcus pyogenes [14]): 0.5 µg/mL
MIC (Streptococcus pyogenes [15]): 0.5 µg/mL
MIC50 (Streptococcus pneumoniae [16]): 16 µg/mL
MIC90 (Streptococcus pneumoniae [16]): 16 µg/mL
MIC50 (Streptococcus pyogenes [17]): 0.5 µg/mL
MIC90 (Streptococcus pyogenes [17]): 1 µg/mL
MIC50 (Streptococcus pneumoniae [18]): 1 µg/mL
MIC90 (Streptococcus pneumoniae [18]): 16 µg/mL
MIC50 (Streptococcus pneumoniae [19]): 1 µg/mL
MIC90 (Streptococcus pneumoniae [19]): 2 µg/mL
MIC50 (Streptococcus pneumoniae [20]): 1 µg/mL
MIC90 (Streptococcus pneumoniae [20]): 2 µg/mL
MIC50 (Streptococcus pneumoniae [21]): 1 µg/mL
MIC90 (Streptococcus pneumoniae [21]): 2 µg/mL
MIC50 (Streptococcus pyogenes [23]): 0.5 µg/mL
MIC90 (Streptococcus pyogenes [23]): 1 µg/mL
MIC50 (Streptococcus pyogenes [24]): 0.5 µg/mL
MIC90 (Streptococcus pyogenes [24]): 1 µg/mL
